The values below come from ChEMBL document CHEMBL2346540 (J Med Chem, 2013).

Common to all, as to assay type: ADME
Data set [1] addresses T1, Cytochrome P450 3A4 (Homo sapiens, UniProt P08684, S119A). The data set is described as follows: Binding affinity to CYP3A4 (3-22)-deleted S119A mutant (unknown origin) expressed in Escherichia coli by stopped flow assay.
Data set [2] concerns the target T2, Cytochrome P450 3A4 (Homo sapiens, UniProt P08684). The data set is described as follows: Binding affinity to C-terminal His-tagged wild type CYP3A4 (unknown origin) expressed in Escherichia coli assessed as rate constant of fast phase of reaction by stopped flow assay.
Data set [3] concerns the target T1, Cytochrome P450 3A4. Kind of data set: Binding affinity to CYP3A4 (3-22)-deleted S119A mutant (unknown origin) expressed in Escherichia coli assessed as increase in melting temperature by spectrophotometric analysis (reference value: 53.5 +/- 0.1 degC).
Data set [4] addresses T1, Cytochrome P450 3A4. The data set is described as follows: Binding affinity to CYP3A4 (3-22)-deleted S119A mutant (unknown origin) expressed in Escherichia coli by spectrophotometric analysis. Conditions: read-out: Ks; call rule not given here. The essentials: (§1)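 Spectrophotometric titration of purified enzyme with small aliquots of ligand in DMSO (final solvent ≤2%) in 50 mM phosphate, pH 7.4, 20% glycerol, 1 mM dithiothreitol; spectra recorded at room temperature and spectral dissociation constant Ks derived from absorbance change vs ligand concentration.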

Data set [5] has as its target T2, Cytochrome P450 3A4. The data set is described as follows: Inhibition of C-terminal His-tagged wild type CYP3A4 (unknown origin)-mediated hydroxylation of 7-benzyloxy-4-trifluoromethylcoumarin expressed in Escherichia coli after 5 mins by fluorimetric analysis. In short, it runs like this: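 Reconstituted system at room temperature: CYP3A4 (0.3 μM) with rat CPR (0.6 μM) in 25 mM phosphate, pH 7.4, 3 mM MgCl2, preincubated 5 min with inhibitor with or without 100 μM NADPH, then 50 μM BFC added.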

For data set [6], the target named is T2, Cytochrome P450 3A4. The data set is described as follows: Binding affinity to C-terminal His-tagged wild type CYP3A4 (unknown origin) expressed in Escherichia coli assessed as spectral changes by spectrophotometric analysis relative to control. The essentials:
as §1

For data set [7], the target named is T2, Cytochrome P450 3A4. Kind of data set: Ratio of ritonavir Ks to compound Ks for C-terminal His-tagged wild type CYP3A4 (unknown origin).
In data set [8] the target is T2, Cytochrome P450 3A4. The data set is described as follows: Binding affinity to C-terminal His-tagged wild type CYP3A4 (unknown origin) expressed in Escherichia coli by spectrophotometric analysis. Conditions: read-out: Ks. The essentials: as §1
In data set [9] the target is T2, Cytochrome P450 3A4. Kind of data set: Binding affinity to C-terminal His-tagged wild type CYP3A4 (unknown origin)-bromoergocryptine complex expressed in Escherichia coli by spectrophotometric analysis. To be noted: read-out: Ks.
The target of data set [10] is T2, Cytochrome P450 3A4. Kind of data set: Ratio of compound binding constant to ritonavir binding constant for C-terminal His-tagged wild type CYP3A4 (unknown origin).
For data set [11], the target named is T2, Cytochrome P450 3A4. Kind of data set: Binding affinity to C-terminal His-tagged wild type CYP3A4 (unknown origin) expressed in Escherichia coli assessed as increase in melting temperature by spectrophotometric analysis (reference value: 52.1 +/- 0.1 degC).
The target in another data set is CYP3A4 (Homo sapiens, UniProt P08684). Kind of data set: Ratio of ritonavir IC50 to compound IC50 for C-terminal His-tagged wild type CYP3A4 (unknown origin). To be noted: read-out: Ratio IC50.
Sequence of CYP3A4 (P08684 whole entry): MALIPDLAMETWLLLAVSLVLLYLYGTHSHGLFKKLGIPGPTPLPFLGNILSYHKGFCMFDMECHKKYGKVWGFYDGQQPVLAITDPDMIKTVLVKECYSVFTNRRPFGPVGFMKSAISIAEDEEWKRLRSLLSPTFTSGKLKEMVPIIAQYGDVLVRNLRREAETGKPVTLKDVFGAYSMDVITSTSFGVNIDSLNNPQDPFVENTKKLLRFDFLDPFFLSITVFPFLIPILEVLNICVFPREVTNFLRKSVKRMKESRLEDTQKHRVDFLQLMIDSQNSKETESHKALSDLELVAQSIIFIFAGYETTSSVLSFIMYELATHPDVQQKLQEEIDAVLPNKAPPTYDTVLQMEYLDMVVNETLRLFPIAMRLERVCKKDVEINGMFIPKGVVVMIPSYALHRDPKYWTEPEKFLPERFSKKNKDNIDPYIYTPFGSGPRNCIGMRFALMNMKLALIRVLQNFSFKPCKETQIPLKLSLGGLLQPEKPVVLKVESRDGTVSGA

T2 sequence (P08684 whole entry): as above
T1 sequence (P08684 2-503 S119A limits assumed): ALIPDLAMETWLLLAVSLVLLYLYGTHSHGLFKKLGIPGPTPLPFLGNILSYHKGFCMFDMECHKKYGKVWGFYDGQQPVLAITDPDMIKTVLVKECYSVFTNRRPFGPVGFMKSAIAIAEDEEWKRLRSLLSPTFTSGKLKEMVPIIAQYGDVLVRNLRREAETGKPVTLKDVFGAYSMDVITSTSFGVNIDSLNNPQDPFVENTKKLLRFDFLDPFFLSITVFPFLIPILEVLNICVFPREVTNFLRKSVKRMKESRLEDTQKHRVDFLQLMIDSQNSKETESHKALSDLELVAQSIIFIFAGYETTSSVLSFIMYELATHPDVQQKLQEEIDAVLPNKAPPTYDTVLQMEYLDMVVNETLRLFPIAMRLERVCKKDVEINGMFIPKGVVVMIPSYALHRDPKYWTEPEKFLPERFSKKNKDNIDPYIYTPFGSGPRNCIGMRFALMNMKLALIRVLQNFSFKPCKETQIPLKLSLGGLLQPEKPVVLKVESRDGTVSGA

The IC50 is the midpoint of a concentration-inhibition curve. Regarding `CC(C)c1nc(CN(C)C(=O)N[C@H](C(=O)N[C@H](CC[C@H](Cc2ccccc2)NC(=O)OCc2cccnc2)Cc2ccccc2)C(C)C)cs1`, the K on Cytochrome P450 3A4 [1] came to 0.32 s⁻¹; on Cytochrome P450 3A4 [2], 7 s⁻¹. The Tm came out at 55.6 °C at Cytochrome P450 3A4 [3] and 57.2 °C on Cytochrome P450 3A4 [11]. For the same compound, the Kd turned out to be 65 nM on Cytochrome P450 3A4 [4], 25 nM at Cytochrome P450 3A4 [8] and 5 nM at Cytochrome P450 3A4 [9]. The compound also returned an IC50 against Cytochrome P450 3A4 [5] of 130 nM. Besides, on Cytochrome P450 3A4 [6], the outcome was Active. Also, the values for the Ratio at Cytochrome P450 3A4 [7] and on Cytochrome P450 3A4 [10] were 2 and 5, respectively.
Regarding `CC(C)c1nc(CN(C)C(=O)N[C@H](C(=O)N[C@H](CC[C@H](Cc2ccccc2)NC(=O)OCc2cnco2)Cc2ccccc2)C(C)C)cs1`, the K on Cytochrome P450 3A4 [1] was 0.2 s⁻¹; on Cytochrome P450 3A4 [2], 2.2 s⁻¹. For the same compound, the Tm is 53.2 °C on Cytochrome P450 3A4 [3] and 54.8 °C at Cytochrome P450 3A4 [11]. The Kd was found to be 970 nM at Cytochrome P450 3A4 [4] and 570 nM at Cytochrome P450 3A4 [8]. Also, on Cytochrome P450 3A4 [5], the IC50 came to 3400 nM. Further, the Activity at Cytochrome P450 3A4 [6] is listed as 60%.
For `CC(C)c1nc(CN(C)C(=O)N[C@H](C(=O)N[C@H](CC[C@H](Cc2ccccc2)NC(=O)OCc2cnc[nH]2)Cc2ccccc2)C(C)C)cs1`, the results for the K on Cytochrome P450 3A4 [1] and on Cytochrome P450 3A4 [2] were 0.17 s⁻¹ and 1.9 s⁻¹, respectively. Moreover, the Tm on Cytochrome P450 3A4 [3] stood at 55.5 °C; on Cytochrome P450 3A4 [11], 56.5 °C. In addition, the values for the Kd at Cytochrome P450 3A4 [4] and at Cytochrome P450 3A4 [8] were 67 nM and 22 nM, respectively. Besides, the IC50 against Cytochrome P450 3A4 [5] was 280 nM. For the same compound, the selectivity ratio at CYP3A4 was 2. Also, at Cytochrome P450 3A4 [6], the Activity entry is “Not Active”. On Cytochrome P450 3A4 [7], the Ratio turned out to be 2.
